This passage reports Activity and inhibition in vivo results from ChEMBL document CHEMBL1157208, “Synthesis and CNS depressant activity of some novel 3-[5-substituted 1,3,4-thiadiazole-2-yl]-2-styryl quinazoline-4(3H)-ones” (Eur J Med Chem, 2008).

In series [1] the test system is Mus musculus. Put plainly: Neurotoxicity in mouse at 300 mg/kg, ip after 0.5 hrs by rotarod test. As to conditions: in vivo. It is filed as toxicity, organism-based. On the set-up: dose 300 mg/kg, route intraperitoneal. A digest of the protocol: (§1)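 Mice dosed i.p. at 30, 100 and 300 mg/kg in PEG 400 were examined 0.5 and 4 h later on a rotorod. Animals were pre-trained on a 3.2 cm rod turning at 6 rpm. Neurotoxicity meant failing to keep equilibrium for at least 1 min in each of three trials. The value is the minimum dose affecting half or more of the animals.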

Series [2] has as its system Mus musculus. As to the kind of experiment: Neurotoxicity in mouse at 300 mg/kg, ip after 4 hrs by rotarod test. It is filed as toxicity, organism-based. Also noted: dose 300 mg/kg, route intraperitoneal. To be noted: in vivo. A digest of the protocol:
as §1
A general note: In the rotarod test animals must keep their balance on a rotating rod.

Series [3] concerns Mus musculus. Put plainly: Anticonvulsant activity in mouse assessed as inhibition of pentylenetetrazole-induced seizure at 300 mg/kg, ip after 4 hrs. It is filed as functional, organism-based. Also noted: dose 300 mg/kg. The essentials:
(§2)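 Male albino mice (CF-1 or Swiss, 18–25 g) received compound suspended in polyethylene glycol 400, i.p., 0.01 ml/g, at 30, 100 and 300 mg/kg. Maximal electroshock and subcutaneous pentylenetetrazole seizure tests were run at 0.5 and 4 h by a previously reported procedure.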

For series [4], the system named is Mus musculus. Put plainly: Sedative-hypnotic effect in mouse assessed as decrease locomotor activity score at 100 mg/kg, ip after 0.5 hrs by actophotometer. It is filed as functional. As to conditions: route intraperitoneal. A digest of the protocol: (§3)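 Locomotor activity in mice was read as a digital photocell score on an actophotometer. Baseline was taken 24 h before treatment, then at 30 min and 1 h after 100 mg/kg i.p. Controls received PEG 400. Percent decrease was calculated from the 1 h values. Results are mean ± SEM of six mice, compared with Student's t test.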

The subject of series [5] is Mus musculus. Put plainly: Sedative-hypnotic effect in mouse assessed as inhibition of locomotor activity at 100 mg/kg, ip by actophotometer. It is filed as functional. To be noted: route intraperitoneal. A digest of the protocol:
as §3

Series [6] relates to Mus musculus. As to the kind of experiment: Sedative-hypnotic effect in mouse assessed as decrease locomotor activity score at 100 mg/kg, ip after 1 hr by actophotometer. It is filed as functional. To be noted: route intraperitoneal. A digest of the protocol: as §3
Series [7] has as its system Mus musculus. Put plainly: Anticonvulsant activity in ip dosed mouse assessed as inhibition of maximal electroshock-induced seizures after 4 hrs. It is filed as functional. The essentials: as §2
Background: The maximal electroshock test induces tonic seizures with an electrical stimulus.

Series [8] concerns Mus musculus. As to the kind of experiment: Anticonvulsant activity in mouse assessed as inhibition of pentylenetetrazole-induced seizure at 300 mg/kg, ip after 0.5 hrs. On the set-up: dose 300 mg/kg. It is filed as functional, organism-based. The essentials:
as §2

Series [9] relates to Mus musculus. Put plainly: Anticonvulsant activity in mouse assessed as inhibition of maximal electroshock-induced seizures at 300 mg/kg, ip after 0.5 hrs. It is filed as functional, organism-based. On the set-up: dose 300 mg/kg. The essentials: as §2
For series [10], the system named is Mus musculus. As to the kind of experiment: Anticonvulsant activity in mouse assessed as inhibition of maximal electroshock-induced seizures at 300 mg/kg, ip after 4 hrs. On the set-up: dose 300 mg/kg. It is filed as functional, organism-based. The essentials: as §2

The source made the active and inactive calls. No cut-off for these calls is given here.

The inhibition in vivo is the relative decrease from the control value, in per cent. As to `Cc1ccc(/C=C/c2nc3ccccc3c(=O)n2-c2nnc(-c3ccc(Cl)cc3)s2)cc1`, the Activity entry in [1] is “Not Active”; in series [2], “Not Active”; in [4], 373.56; in series [6] it was 153.08; in series [7], 300 mg/kg. The result in series [3], in [8] and in [9] was inactive. Also, in series [5], the inhibition in vivo at 100 mg/kg worked out at 64%.
Turning to `COc1ccc(-c2nnc(-n3c(/C=C/c4ccc(C)cc4)nc4ccccc4c3=O)s2)cc1`, the Activity result in [1] is recorded as “Not Active”; in series [2], “Not Active”; in series [4] it was 272.19; in series [6], 137.19. Besides, the outcome in series [3], in series [10], in series [8] and in series [9] was inactive. Moreover, the inhibition in vivo at 100 mg/kg in [5] worked out at 65%.
In the case of `Cc1ccc(-c2nnc(-n3c(/C=C/c4ccccc4)nc4ccccc4c3=O)s2)cc1`, the Activity entry is “Not Active” in [1], “Not Active” in [2], 531 in [4] and 467 in series [6]. The outcome in series [3], in series [10], in series [8] and in [9] was inactive.
Take `COc1ccc(-c2nnc(-n3c(/C=C/c4ccccc4)nc4ccccc4c3=O)s2)cc1`: the Activity entry in [1] is listed as “Not Active”; in [2], “Not Active”; in [4], 381.82; in [6] it was 266.36. The outcome in [3], in series [10], in [8] and in series [9] was inactive. For the same compound, in series [5], the inhibition in vivo at 100 mg/kg was 36%.
For `Cc1ccc(/C=C/c2nc3ccccc3c(=O)n2-c2nnc(-c3ccc(C)cc3)s2)cc1`, the Activity entry in series [1] is “Not Active”; in [2] it was “Not Active”; in [4], 291.39; in [6] it was 92.2. For the same compound, the result in [3], in series [10], in series [8] and in series [9] was inactive. Further, in [5], the inhibition in vivo at 100 mg/kg came to 71%.
In the case of `Cc1ccc(/C=C/c2nc3ccccc3c(=O)n2-c2nnc(/C=C/c3ccccc3)s2)cc1`, the Activity entry in series [1] is recorded as “Not Active”; in series [2], “Not Active”; in series [4], 310.32; in series [6], 123.32. In addition, the outcome in [3], in series [10], in series [8] and in series [9] was inactive. Besides, the inhibition in vivo at 100 mg/kg in [5] turned out to be 67%.
For the compound `COc1ccc(/C=C/c2nc3ccccc3c(=O)n2-c2nnc(/C=C/c3ccccc3)s2)cc1`, the Activity entry is listed as “Not Active” in series [1], “Not Active” in [2], 362.37 in [4] and 228.32 in [6]. Moreover, the outcome in series [3], in series [10], in series [8] and in [9] was inactive. Also, the inhibition in vivo at 100 mg/kg in series [5] came out at 51%.
Turning to `Cc1ccc(/C=C/c2nc3ccccc3c(=O)n2-c2nnc(-c3ccccc3)s2)cc1`, the Activity entry in series [1] was “Not Active”; in [2], “Not Active”; in series [4] it was 353.52; in series [6], 185.15. Besides, the outcome in series [3], in series [10], in series [8] and in series [9] was inactive. Also, the inhibition in vivo at 100 mg/kg in [5] amounted to 55%.
